High-throughput results deposited in PubChem by several laboratories.
Calb FLC = affects C. albicans growth with fluconazole | C. albicans CaCi-2 (fluconazole-resistant clinical isolate) + fluconazole, Alamar Blue growth, 48 h | 0.57% of 300,000 active | growth inhibition, % (concentration not given with the values) | AID 1979;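 active = growth inhibition above about 58% in most replicates, limit read from the data, passing the limit was not always enough; inconclusive = exactly half the replicates above a set limit; inactive = most replicates below a set limit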;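 note: all wells also contain fluconazole at 8 µg/ml as a sub-toxic cotreatment; 0% = median of DMSO wells and 100% = median of geldanamycin control wells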
Mdm2 MdmX PPI = human Mdm2/MdmX binding inhibition; O15151+Q00987; SaOS-2 split-luciferase Mdm2/MdmX complementation, luminescence; inhibition, % at 8 µM; 3% of 330,000 active; AID 485346;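 active = inhibition of at least 50% at 8 µM in the primary screen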
Target sequence (O15151 whole entry, looked up): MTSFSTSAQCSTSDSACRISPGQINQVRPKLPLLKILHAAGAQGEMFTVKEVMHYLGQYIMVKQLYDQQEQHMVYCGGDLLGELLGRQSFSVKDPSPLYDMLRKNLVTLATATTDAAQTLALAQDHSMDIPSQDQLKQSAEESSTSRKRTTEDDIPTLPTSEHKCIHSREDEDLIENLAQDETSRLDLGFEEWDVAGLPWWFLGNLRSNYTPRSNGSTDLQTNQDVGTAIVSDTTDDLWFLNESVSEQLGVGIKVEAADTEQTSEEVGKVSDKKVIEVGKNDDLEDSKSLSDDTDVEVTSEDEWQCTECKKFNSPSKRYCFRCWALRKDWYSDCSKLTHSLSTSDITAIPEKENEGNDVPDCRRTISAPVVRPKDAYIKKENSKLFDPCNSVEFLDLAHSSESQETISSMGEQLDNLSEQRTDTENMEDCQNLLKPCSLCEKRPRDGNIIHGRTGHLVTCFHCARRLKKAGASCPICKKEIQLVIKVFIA
Target sequence (Q00987 whole entry, looked up): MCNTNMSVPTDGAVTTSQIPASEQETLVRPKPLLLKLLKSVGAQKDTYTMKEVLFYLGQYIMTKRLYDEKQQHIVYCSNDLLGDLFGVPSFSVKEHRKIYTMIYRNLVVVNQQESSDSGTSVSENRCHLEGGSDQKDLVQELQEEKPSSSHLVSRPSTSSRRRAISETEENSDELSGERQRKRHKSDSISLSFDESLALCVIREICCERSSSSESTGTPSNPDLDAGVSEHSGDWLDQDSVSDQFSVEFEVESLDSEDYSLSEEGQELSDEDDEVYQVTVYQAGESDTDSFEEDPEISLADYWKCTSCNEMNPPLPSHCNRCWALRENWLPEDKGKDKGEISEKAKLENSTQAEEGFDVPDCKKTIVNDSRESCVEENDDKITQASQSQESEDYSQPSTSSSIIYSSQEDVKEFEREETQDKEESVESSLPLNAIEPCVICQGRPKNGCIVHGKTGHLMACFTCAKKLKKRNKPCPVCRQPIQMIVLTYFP
Beta apoptosis = beta cell apoptosis inhibition | protection from apoptosis, % (no concentration beside the values) | 0.8% of 300,000 active | AID 435005 | INS-1E cytokine-induced death, ATP luminescence, 48 h; percent of positive-control rescue, neutral wells zero;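 active = Every replicate reaches about 75%, or at least half do and their mean reaches it too, limit read from the data; inconclusive = At least half of replicates reach the limit but their mean does not; inactive = Under half of replicates reach the limit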;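 note: 0% = cytokine-treated negative control wells and 100% = positive control rescue; higher means more ATP so stronger rescue from cytokine killing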
NALP3 yeast inh = inhibitors of NALP3 inflammasome in yeast | Yeast reconstituted NLRP3/ASC/caspase-1, beta-gal luminescence, 24 h | inhibition, % at 10 µM | 0.39% of 330,000 active;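 active = inhibition of 50% or more; inactive = inhibition below 50%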;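 note: plate controls were induced DMSO wells for no effect and uninduced yeast grown without galactose for full effect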
T cruzi inh = T. cruzi replication inhibition. T. cruzi beta-gal in NIH3T3, luminescence, 90 h. 1.4% of 300,000 active. inhibition, % (no concentration beside the values);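 active = mean inhibition across valid replicates above about 55%, limit read from the data; inconclusive = mean below that limit but half or more replicates reach it; inactive = mean below it, under half of replicates reach it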;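 note: signal also drops with host cell toxicity which is not excluded here; 0% = plate median of DMSO wells and 100% = zero luminescence signal; higher percent means less beta-gal luminescence so fewer parasites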
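System: NIH/3T3 fibroblasts plus reporter T. cruzi. Medium: DMEM plus 2% FBS. Probe or stimulus: 5000 reporter trypomastigotes per well. Compound: single 50 nL compound addition per well in DMSO. Incubation: co-culture of at least 90 h after 3 h attachment. Detection: GalScreen β-gal luminescence, detergent lysis, 60 min. Evaluation: parasite load inhibition, %.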
CSC inhib = blocks cancer stem cells; 1.1% of 300,000 active; inhibition, % at 7.5 µM; AID 2717; cancer stem cell-like cells viability, luminescence; in the data active = inhibition above about 75%; inconclusive = no clear call, values can overlap the other calls; tested in HMLE shEcad cells
Mdm2 MdmX conf = human Mdm2/MdmX binding inhibition, confirmed. shares compounds with Mdm2 MdmX PPI. 55% of 10,000 active. AID 489028. luminescent assay. inhibition, % at 8 µM; in the data active = inhibition above about 40%
FLuc counter = inhibits full-length luciferase, flagging false Mdm2/MdmX hits. inhibition, % at 8 µM. SaOS-2 full-length luciferase counterscreen, luminescence. 77% of 6,200 active. shares compounds with Mdm2 MdmX PPI;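 active = mean inhibition at 8 µM reaching about 37%, which flags the compound as non-specific, limit read from the data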;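 note: p53-null SaOS-2 cells with luciferase driven by a doxycycline-inducible promoter; compound on cells about two nights before reading with doxycycline added after day one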
Starred values were filed as active, the others as inactive; ? = inconclusive; . = not tested or not shown. Hits are enriched below; roughly 5.3% of the tested compounds scored in any of these assays.

SMILES | Calb FLC | Mdm2 MdmX PPI | Beta apoptosis | NALP3 yeast inh | T cruzi inh | CSC inhib | Mdm2 MdmX conf | FLuc counter
COCC(=O)NCc1ccc2c(c1)cc(C)n2C | 6.8 | 2.0 | -3.0 | 16.1 | 2.8 | -8.1 | . | .
CCOc1ccc(-n2c(C)c(C(C)=O)c3cc(O)ccc32)cc1 | 4.8 | 53.5* | -8.3 | 1.7 | -5.0 | 15.1 | 55.5* | 31.2
CC(C)Cn1c(/C=N/Nc2nc3ccccc3[nH]2)nc2ccccc21 | 4.4 | . | . | . | 46.0 | . | . | .
COc1cccc(C2CCCCN2Cc2nc(-c3ccc(C)o3)oc2C)c1 (centres undefined) | 0.7 | 6.6 | -3.9 | 10.3 | 11.3 | -14.9 | . | .
CC(Sc1ncc(C(F)(F)F)cc1Cl)C(=O)NC(N)=O (centres undefined) | 20.1 | 13.9 | 6.8 | -15.1 | 2.2 | -4.6 | . | .
O=C(CCl)Nc1cn(-c2ccccc2)nc1-c1ccc(F)cc1 | -8.7 | 86.3* | -8.7 | 30.3 | -16.3 | 7.2 | 44.5* | 32.9
CCC(C)NC(=O)c1c(-c2cc(Cl)c(OC)c(Cl)c2)noc1C (centres undefined) | -4.1 | 10.7 | 0.7 | 0.7 | 6.4 | 3.8 | . | .
CCC(C)Sc1nc2c(c(=O)[nH]c(=O)n2C)n1CC(O)COc1ccccc1C (centres undefined) | 15.7 | 20.0 | 1.4 | 8.8 | 20.7 | -13.5 | . | .
Cc1c(/C=N/NC(=O)CNc2ccccc2)c2ccccn2c1C(=O)c1ccc(Cl)cc1 | -2.2 | 41.4 | 1.2 | 10.7 | 24.1 | -13.1 | . | .
N#Cc1c(-c2ccccc2)cc2nc3ccccc3n2c1N | -10.3 | -27.7 | 8.6 | 8.3 | 3.4 | -9.2 | . | .
CC(C)c1nnc(NC(=O)c2ccc3c(c2)OCO3)s1 | -18.7 | -5.2 | . | 14.7 | 27.2 | 2.5 | . | .
Cc1cc(C)cc(NC(=O)Cn2nnc(C(=O)NCc3ccc4c(c3)OCO4)c2N)c1 | -17.7 | 55.0* | 54.1 | 12.2 | 3.7 | 1.5 | 36.8 | 54.6*
Cc1ccccc1C1C(C#N)=C2NC(=O)c3c(sc4c3CCCCC4)N2C2=C1C(=O)CC(C)(C)C2 (centres undefined) | ? | 81.7* | 0.0 | -0.9 | -7.6 | 15.4 | 63.4* | 37.9*
O=C(NCc1nc2ccccc2[nH]1)C1=C[C@H](C2CCCCC2)C[C@H](OCc2ccc(CO)cc2)O1 | -3.0 | 68.1* | 2.7 | 18.7 | 37.5 | 20.9 | 44.0* | 66.9*
COc1ccc(O)c(C(=O)c2cnc3c(c2)CN(C)C(=O)N3)c1 | 12.0 | 62.6* | 2.8 | 19.6 | -5.5 | 30.2 | 40.5* | 63.3*
CC(=O)c1c(C)n(-c2ccc(Br)cc2)c2ccc(O)cc12 | 3.8 | 41.8 | -9.8 | 21.0 | -3.1 | -14.5 | . | .
Cc1ccc(C(=O)N/C(=C\c2ccc(-c3cccc([N+](=O)[O-])c3)o2)C(=O)NCCCN(C)C)cc1 | 1.1 | 38.9 | 6.9 | 18.8 | 2.1 | 11.7 | . | .
CCC(=O)NC(c1ccc(C)cc1)c1cc(Cl)c2cccnc2c1O (centres undefined) | . | 78.7* | 87.9* | 5.2 | . | . | 55.2* | 23.8
COC(=O)[C@]1(Cc2ccccc2)N[C@H](c2ccc(-c3ccccc3)cc2)[C@@H]2C(=O)N(C)C(=O)[C@@H]21 | -13.6 | 30.0 | -0.9 | 12.7 | 6.9 | 25.8 | . | .
COc1cccc(OC)c1C(=O)Nc1cc(C)nn1-c1nc2ccccc2[nH]1 | 0.6 | 77.2* | 30.7 | 10.1 | 43.0 | 50.4 | 54.0* | 63.3*
CCN(CC)CCCN(C(=O)c1cccc(C)c1)c1nc(-c2ccc(OC)cc2)cs1 | -0.6 | 55.9* | . | 29.3 | 17.8 | 7.3 | 34.0 | 83.6*
CCCn1nnc(NC(=O)c2cccc(Cl)c2)n1 | -7.2 | 0.0 | -9.2 | 10.3 | -5.1 | 17.6 | . | .
Cc1ccc(-c2nnc(N3CCN(C(=O)c4cccs4)CC3)c3ccccc23)cc1 | 0.7 | 55.0* | 9.0 | 29.6 | 1.5 | 0.6 | 12.8 | .
CC(C)=CCC/C(C)=C/CNC(=O)C[C@H]1C[C@H](C(=O)N(C(C)C)C(C)C)[C@@]2(C)c3[nH]c4ccc(Cl)cc4c3CCN2C1=O | . | 51.4* | . | . | . | . | 1.3 | .
